{"source": "paper PMC5879004", "about": "(Heart rhythm, 2017)", "key": {"[1]": {"target": "purified RyR2 (Ovis aries, UniProt A0ACI6RLQ3)", "assay": "Single-channel recordings of purified RyR2 in planar lipid bilayers", "type": "biochemical, sheep"}, "[2]": {"test_system": "RyR2 macromolecular complex (sheep cardiac SR)", "assay": "3H-Ryanodine binding to cardiac SR vesicles", "summary_of_the_method": "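Sheep cardiac SR vesicles (0.5mg/ml) incubated to equilibrium for 3hrs at 37°C in 20mM HEPES pH 7.4, 250mM KCl, 50µM CaCl2, 2nM 3H-ryanodine plus 13nM unlabeled ryanodine, ± test compound. Non-specific binding (200nM ryanodine, 4mM EGTA) subtracted. Quenched by rapid filtration. Ca2+-dependence run across free Ca2+ levels set with EGTA. Data as mean ± SEM.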"}, "[3]": {"test_system": "R176Q mice", "assay": "ECG parameters after injection", "type": "in vivo, mouse", "summary_of_the_method": "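RyR2-R176Q/+ mice aged 2–3 months were anesthetised with 1.5% isoflurane in 95% O2. Six-lead surface ECG and intracardiac electrograms were recorded simultaneously, at baseline and with or without intraperitoneal test compound.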"}, "[4]": {"test_system": "R176Q myocytes", "assay": "Ca2+ transient amplitude induced by 1-Hz field stimulation, R176Q myocytes", "type": "cell-based, mouse", "conditions": "500nM, vehicle 2.4 ± 0.1"}, "[5]": {"test_system": "R176Q mice", "assay": "Inducible VT by extrastimuli pacing after epinephrine and caffeine", "type": "in vivo, mouse", "conditions": "2.5µg/kg i.p. 15 minutes prior to pacing, vehicle 8 of 11", "summary_of_the_method": "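Adult (2–3-month) R176Q mice under 1.5% isoflurane in 95% O2 had surface ECG and intracardiac electrograms recorded. Epinephrine (2mg/kg) and caffeine (120mg/kg) were given i.p., then extrastimulus pacing tested VT inducibility, with or without i.p. test compound. Incidence was scored as mice with VT per group.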"}, "[6]": {"test_system": "ventricular myocytes from R176Q mice", "assay": "Ca2+ spark frequency", "type": "cell-based, mouse", "summary_of_the_method": "(§1)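 Isolated mouse ventricular myocytes were loaded with Fluo-4-AM (2µM) and stimulated with 100nM isoproterenol to raise spontaneous sparks. Cells were exposed to vehicle or test compound for 2hrs, then sparks were imaged by confocal microscopy and spark frequency computed. For R176Q cells, a 0.5nM–5µM dose series was fitted sigmoidally for IC50 (n=6–10 cells per group, 3 mice).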"}, "[7]": {"test_system": "ventricular myocytes of WT mice", "assay": "Ca2+ transient amplitude induced by 1-Hz field stimulation, WT myocytes", "type": "cell-based, mouse", "conditions": "500nM, vehicle 2.6 ± 0.2"}, "[8]": {"test_system": "WT myocytes", "assay": "Ca2+ spark frequency", "type": "cell-based, mouse", "conditions": "500nM", "summary_of_the_method": "as §1"}, "[9]": {"conditions": "IC50, single-channel, purified RyR2 without CaM, 25µM cis-Ca2+"}, "[10]": {"conditions": "−Log([IC50], M), single-channel, purified RyR2 without CaM, 25µM cis-Ca2+"}}, "note": "Entries after “also recorded” stand apart in the source; their conditions may differ."}
{"compound": "CCN(CC)CCO", "note": "[Compound 3, 2-(diethylamino)-ethanol, reference compound]", "values": [{"measurement": "inhibition of channel activity", "setting": "[1]; purified RyR2, all concentrations tested (10nM-100µM)", "result": "did not inhibit"}, {"measurement": "effect on equilibrium 3H-ryanodine binding", "setting": "[2]; equilibrium binding, sheep cardiac SR", "result": "no effect"}]}
{"compound": "CCCCNc1ccc(C(=O)O)c(OC)c1", "note": "[Compound 2, 4-(butylamino)-2-methoxybenzoic acid]", "values": [{"measurement": "IC50", "setting": "[1]; [9]", "result": 0.00945, "unit": "µM"}, {"measurement": "channel activity at concentrations above 100nM", "setting": "[1]; purified RyR2 without CaM", "result": "completely inhibited"}, {"measurement": "IC50", "setting": "[1]; [10]", "result": 0.00955, "unit": "µM"}]}
{"compound": "CCCCNc1ccc(C(=O)OCCN(CC)CC)c(OC)c1", "note": "[EL20, 2-(diethylamino)ethyl 4-(butylamino)-2-methoxybenzoate]", "values": [{"measurement": "effect on ECG parameters (RR, HR, PR, QRS, QTc)", "setting": "[3]", "result": "did not alter any ECG parameters; also recorded: not affected"}, {"measurement": "Ca2+ transient amplitude", "setting": "[4]", "result": "2.8 ± 0.3", "unit": "F/Fo"}, {"measurement": "IC50", "setting": "[1]; IC50, single-channel, purified RyR2 + 100nM CaM", "result": 1.86, "unit": "µM"}, {"measurement": "IC50", "setting": "[1]; IC50, single-channel, purified RyR2 + 1μM CaM", "result": 3.56, "unit": "µM"}, {"measurement": "IC50", "setting": "[1]; [9]", "result": 0.00821, "unit": "µM"}, {"measurement": "reduction in potency (IC50 higher) vs CaM-free purified RyR2", "setting": "[1]; cardiac SR or purified RyR2 supplemented with 100nM or 1µM CaM", "result": "200 to 1000", "unit": "fold"}, {"measurement": "channel activity at concentrations above 100nM", "setting": "[1]; purified RyR2 without CaM", "result": "completely inhibited"}, {"measurement": "IC50", "setting": "[1]; −Log([IC50], M), single-channel, purified RyR2 + 100nM CaM", "result": 1.86, "unit": "µM"}, {"measurement": "IC50", "setting": "[1]; −Log([IC50], M), single-channel, purified RyR2 + 1μM CaM", "result": 3.55, "unit": "µM"}, {"measurement": "IC50", "setting": "[1]; [10]", "result": 0.00813, "unit": "µM"}, {"measurement": "incidence of inducible VT", "setting": "[5]", "result": "1 of 7 and significantly reduced"}, {"measurement": "reduction of CaSF compared to vehicle", "setting": "[6]; 500nM", "result": "~ 70%"}, {"measurement": "IC50", "setting": "[6]; CaSF inhibition, 2hrs exposure", "result": 0.0354, "unit": "µM"}, {"measurement": "concentration required for inhibition of equilibrium 3H-ryanodine binding", "setting": "[2]; equilibrium binding over 3 hours", "result": "> 10", "unit": "µM"}, {"measurement": "shift of the Ca2+-dependence of 3H-ryanodine binding", "setting": "[2]; therapeutic concentrations", "result": "did not shift"}, {"measurement": "Ca2+ transient amplitude", "setting": "[7]", "result": "2.7 ± 0.2", "unit": "F/Fo"}, {"measurement": "effect on CaSF", "setting": "[8]", "result": "did not significantly alter"}]}
